Converted amounts (≈) assume the structure as drawn.
What follows are compounds tested on Plasmodium vinckei petteri (assay: Antimalarial activity against Plasmodium vinckei petteri infected in CD mice (Mus musculus) assessed as inhibition of parasitaemia dosed daily for 4 days measured on day 5). Details: not given.
Format: functional
Outline: (§1)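 Four-day suppressive test: female CD mice (mean body weight 20 2 g) infected with 10⁶ P. vinckei petteri-infected red blood cells in RPMI on day 0. Groups of five treated intraperitoneally days 0–3 at 1, 10 or 20 mg/kg/day. Controls received RPMI alone or chloroquine (1 and 10 mg/kg). Giemsa-stained tail-blood smears, at least 5000 erythrocytes counted. Inhibition % = (control − treated parasitaemia)/control × 100.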

Row | SMILES | ED50
1 | CCc1ccc(/C=C2\Nc3cc(OC)cc(OC)c3C2=O)cc1 | > 20 mg/kg
2 | CCN(CC)CCCC(C)Nc1ccnc2cc(Cl)ccc12 (stereo not drawn) [CHLOROQUINE] | 5 mg/mL (≈ 15.6 mM)

The compounds below were run on Plasmodium falciparum (assay: Antiplasmodial activity against Plasmodium falciparum FcB1/columbia infected in human erythrocytes). Details: not given.
Format: functional, organism-based
Outline: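 Blood stages cultured in human erythrocytes in RPMI 1640 with 5% human serum (Trager–Jensen, modified). Cultures were synchronized every 48 h by 5% D-sorbitol lysis. IC50 is the concentration giving 50% inhibition of parasite growth, with chloroquine as the control drug.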

Row | SMILES | IC50 [µM]
3 | COc1cc(OC)c2c(c1)O/C(=C\c1ccc(F)cc1)C2=O | 86.7
4 | Cc1ccc(/C=C2\Oc3cc(O)cc(O)c3C2=O)cc1 | 63.4
5 | COc1cc2c(c(OC)c1)C(=O)/C(=C/c1cc(C)c(C)cc1C)N2 | 5.6
6 | CCc1ccccc1/C=C1\Oc2cc(OC)cc(OC)c2C1=O | 21
7 | COc1cc(OC)c2c(c1)O/C(=C\c1ccc(C(C)(C)C)cc1)C2=O | 13.3
8 | CCCCc1ccc(/C=C2\Oc3cc(OC)cc(OC)c3C2=O)cc1 | 11.8
9 | COc1cc(OC)c2c(c1)O/C(=C\c1ccc(Br)cc1)C2=O | 49.8
10 | COc1cc(OC)c2c(c1)O/C(=C\c1ccc(-c3ccccc3)cc1)C2=O | 234
11 | COc1cc(OC)c2c(c1)O/C(=C\c1ccc(-c3ccncc3)cc1)C2=O | 85
12 | COc1cc2c(c(OC)c1)C(=O)/C(=C/c1ccc(Br)cc1)N2 | 49.8
13 | COc1cc2c(c(OC)c1)C(=O)/C(=C/c1ccccc1Cl)N2 | 9.9
14 | COc1cc2c(c(OC)c1)C(=O)/C(=C/c1cc(Cl)ccc1Cl)N2 | 8.4
15 | CCc1ccccc1/C=C1\Nc2cc(OC)cc(OC)c2C1=O | 12.8
16 | COc1cc2c(c(OC)c1)C(=O)/C(=C/c1c(C)cccc1C)N2 | 9.1
17 | COc1cc2c(c(OC)c1)C(=O)/C(=C/c1ccc(C)cc1C)N2 | 3.6
18 | COc1cc2c(c(OC)c1)C(=O)/C(=C/c1c(C)c(C)cc(C)c1C)N2 | 8.9
19 | COc1cc2c(c(OC)c1)C(=O)/C(=C/c1ccc(C(C)C)cc1)N2 | 4.4
20 | COc1cc2c(c(OC)c1)C(=O)/C(=C/c1ccc(C(C)(C)C)cc1)N2 | 7.2

Row | SMILES | IC50 [µM]
21 | CCCCc1ccc(/C=C2\Nc3cc(OC)cc(OC)c3C2=O)cc1 | 4.1
22 | C#Cc1ccc(/C=C2\Nc3cc(OC)cc(OC)c3C2=O)cc1 | 13.4
23 | COc1ccc(/C=C2\Nc3cc(OC)cc(OC)c3C2=O)c(OC)c1 | 5
24 | COc1cc(OC)c(/C=C2\Nc3cc(OC)cc(OC)c3C2=O)c(OC)c1 | 1.9
25 | COc1cc2c(c(OC)c1)C(=O)/C(=C/c1cc(OC)c(OC)c(OC)c1)N2 | 1.9
26 | COc1cc2c(c(OC)c1)C(=O)/C(=C/c1ccc(SC)cc1)N2 | 6.7
27 | COc1cc2c(c(OC)c1)C(=O)/C(=C/c1ccc(N3CCOCC3)cc1)N2 | 8.9
28 | COc1cc2c(c(OC)c1)C(=O)/C(=C/c1ccc(N(C)C)cc1)N2 | 3.7
29 | CCc1ccc(/C=C2\Oc3cc(O)ccc3C2=O)cc1 | 28
30 | CCc1ccc(/C=C2\Nc3cc(OC)cc(OC)c3C2=O)cc1 | 1
31 | COc1cc2c(c(OC)c1)C(=O)/C(=C/c1ccc(Cl)cc1)N2 | 17
32 | COc1cc2c(c(OC)c1)C(=O)/C(=C/c1c(F)cccc1Cl)N2 | 9
33 | COc1cc(OC)c2c(c1)O/C(=C\c1ccccc1)C2=O | 60.3
34 | CCc1ccccc1/C=C1\Oc2cc(O)cc(O)c2C1=O | 114
35 | O=C1/C(=C/c2ccccc2)Oc2cc(O)cc(O)c21 | 94.5
36 | O=C1/C(=C/c2ccc(O)cc2)Oc2cc(O)ccc21 | 130
37 | COc1ccc(/C=C2\Oc3cc(OC)cc(OC)c3C2=O)cc1 [4,4',6-TRIMETHOXY-AURONE] | 11

The compounds below were run on Plasmodium vinckei petteri (assay: Antimalarial activity against Plasmodium vinckei petteri infected in CD mice (Mus musculus) assessed as inhibition of parasitaemia at 10 mg/kg, intraperitoneal daily for 4 days measured on day 5). Details: ip.
Format: functional
Outline: as §1

Row | SMILES | inhibition in vivo at 10 mg/kg [%]
38 | CCc1ccc(/C=C2\Nc3cc(OC)cc(OC)c3C2=O)cc1 | 17
39 | CCN(CC)CCCC(C)Nc1ccnc2cc(Cl)ccc12 (stereo not drawn) [CHLOROQUINE] | 100

What follows are compounds tested on Plasmodium vinckei petteri (assay: Antimalarial activity against Plasmodium vinckei petteri infected in CD mice (Mus musculus) assessed as inhibition of parasitaemia at 20 mg/kg, intraperitoneal daily for 4 days measured on day 5). Details: ip.
Format: functional
Outline: as §1

Row | SMILES | inhibition in vivo at 20 mg/kg [%]
40 | CCc1ccc(/C=C2\Nc3cc(OC)cc(OC)c3C2=O)cc1 | 0

The compounds below were run on Mus musculus (assay: Toxicity against CD mouse at 20 mg/kg, ip qd for 4 days). Details: in vivo, 96 h.
Format: organism-based
Parameters: dose 20 mg/kg, route intraperitoneal

Row | SMILES | Activity
41 | CCc1ccc(/C=C2\Nc3cc(OC)cc(OC)c3C2=O)cc1 | Non-toxic

The compounds below were run on Plasmodium vinckei petteri (assay: Antimalarial activity against Plasmodium vinckei petteri infected in CD mice (Mus musculus) assessed as inhibition of parasitaemia at 1 mg/kg, intraperitoneal daily for 4 days measured on day 5). Details: ip.
Format: functional
Outline: as §1

Row | SMILES | inhibition in vivo at 1 mg/kg [%]
42 | CCc1ccc(/C=C2\Nc3cc(OC)cc(OC)c3C2=O)cc1 | 3
43 | CCN(CC)CCCC(C)Nc1ccnc2cc(Cl)ccc12 (stereo not drawn) [CHLOROQUINE] | 0
